The species named for data set [1] is Homo sapiens. The data set can be described thus: Metabolic stability in human plasma assessed as compound remaining at 1 ug/ml after 30 mins.
Data set [2] is described as follows: Metabolic stability in dog plasma assessed as compound remaining at 1 ug/ml after 30 mins. The format is ADME, cell-free, Canis lupus familiaris. To be noted: read-out: Stability. An outline of the steps:
(§1)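 Duplicate incubations; compound at final 1 μg/mL in plasma preincubated and kept at […]; samples taken at 30 or 240 min, quenched with ice-cold acetonitrile, centrifuged, supernatant diluted with water; parent quantified by LC-MS/MS (Polar-RP column, formic acid water/acetonitrile gradient, positive ion mode); % remaining reported.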

Data set [3] in a line: Cmax in ICR mouse plasma at 50 mg/kg, po by LC-MS/MS analysis. The arrangement: dose 50 mg/kg, route oral. In kind it is ADME, organism-based.
A further data set concerns Hepatitis C virus. The data set can be described thus: Antiviral activity against HCV1b infected in human HuH7 cells assessed as inhibition of viral replication after 48 hrs by luciferase reporter gene assay. The format is functional, organism-based, Hepacivirus hominis. To be noted: genotype 1b, Huh-7, 48 h. An outline of the steps: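 Huh7 cells carrying genotype 1b bicistronic subgenomic replicon, seeded 2 × 10⁴/well without G-418; compounds added 18-24 h later, 48 h exposure; 3× or 4× serial dilutions over 0.0001-10 μM in triplicate/quadruplicate; Renilla luciferase read-out versus untreated cells; EC₅₀ by four-parameter sigmoidal nonlinear regression; at least three independent assays.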

Data set [4] is described as follows: Metabolic stability in mouse plasma assessed as compound remaining at 1 ug/ml after 30 mins. The format is ADME, cell-free. The following applies: read-out: Stability.
The nature of data set [5]: Cytotoxicity against human HuH7 cells after 72 hrs by celltiter-glo assay. The format is cell-based, Huh-7. An outline of the steps: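 Replicon 1b Huh7 cells seeded 2 × 10⁴/well; after 24 h, 11 serial 2× dilutions from 100 μM (three repeats each) with no-compound control; 72 h at 37 °C, CO₂, log-phase growth; viability by CellTiter-Glo luminescence; CC₅₀ = concentration giving 50% signal.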

A further data set relates to Plasma. Kind of data set: Dose normalized AUC in ICR mouse plasma at 50 mg/kg, po by LC-MS/MS analysis. Further details: dose 50 mg/kg, route oral. To be noted: in vivo. In kind it is ADME, organism-based.
A short description of data set [6]: Metabolic stability in dog plasma assessed as compound remaining at 1 ug/ml after 4 hrs. In kind it is ADME, cell-free, Canis lupus familiaris. To be noted: read-out: Stability. An outline of the steps: as §1
Data set [7] in a line: Metabolic stability in cynomolgus monkey plasma assessed as compound remaining at 1 ug/ml after 4 hrs. The format is ADME, cell-free, Macaca fascicularis. To be noted: read-out: Stability. An outline of the steps:
as §1

Data set [8] in a line: Metabolic stability in mouse plasma assessed as compound remaining at 1 ug/ml after 4 hrs. In kind it is ADME, cell-free. The following applies: read-out: Stability.
Data set [9] in a line: Metabolic stability in rat plasma assessed as compound remaining at 1 ug/ml after 4 hrs. In kind it is ADME, cell-free. The following applies: read-out: Stability. An outline of the steps: as §1
The species entered for data set [10] is Homo sapiens. The data set can be described thus: Metabolic stability in human plasma assessed as compound remaining at 1 ug/ml after 4 hrs.
The nature of data set [11]: Metabolic stability in rat plasma assessed as compound remaining at 1 ug/ml after 30 mins. In kind it is ADME, cell-free. The following applies: read-out: Stability. An outline of the steps:
as §1

Data set [12] in a line: Metabolic stability in cynomolgus monkey plasma assessed as compound remaining at 1 ug/ml after 30 mins. In kind it is ADME, cell-free, Macaca fascicularis. To be noted: read-out: Stability. An outline of the steps:
as §1

Where only a bound is given, the exact number is not on record here.

Turning to `Cc1ccccc1COC(=O)[C@@H](NP(=O)(OC[C@H]1O[C@@H](n2cnc3c(=O)[nH]c(N)nc32)[C@](C)(O)[C@@H]1O)Oc1cccc2ccccc12)C(C)C` (some centres undefined), the remaining at 0.5 h, 1 ug/ml in the data set listed under Homo sapiens [1] was determined as 100%; in data set [2], 100%; in [4] it was 67%. Also, the Cmax in data set [3] amounted to 668 ng/mL. Also, in the data set with Hepatitis C virus, the EC50 turned out to be 1 µM. The CC50 at 72 h in data set [5] was > 100 µM. The same compound gave an AUC with Plasma of 52 ng·h/mL.

In the case of `CCCCCOC(=O)[C@H](C)NP(=O)(OC[C@H]1O[C@@H](n2cnc3c(=O)[nH]c(N)nc32)[C@](C)(O)[C@@H]1O)Oc1cccc2ccccc12` (some centres undefined), the remaining at 0.5 h, 1 ug/ml in the data set filed under Homo sapiens [1] was 100%; in [2], 98%; in data set [4] it was 0%; in data set [11], 0%; in data set [12], 94%. Further, the remaining at 4 h, 1 ug/ml in data set [6] was 98%; in data set [7], 94%; in data set [8], 0%; in [9], 0%; in the data set listed under Homo sapiens [10], 96%. In addition, the EC50 with Hepatitis C virus was found to be 0.091 µM.

In the case of `CC(OC(=O)[C@@H](NP(=O)(OC[C@H]1O[C@@H](n2cnc3c(=O)[nH]c(N)nc32)[C@](C)(O)[C@@H]1O)Oc1cccc2ccccc12)C(C)C)c1ccccc1` (some centres undefined), the remaining at 0.5 h, 1 ug/ml came to 97% in the data set listed under Homo sapiens [1], 100% in data set [2] and 100% in data set [4]. Moreover, the EC50 in the data set with Hepatitis C virus is > 3 µM.

In the case of `CC(C)[C@H](NP(=O)(OC[C@H]1O[C@@H](n2cnc3c(=O)[nH]c(N)nc32)[C@](C)(O)[C@@H]1O)Oc1cccc2ccccc12)C(=O)OCc1cccc(Cl)c1` (some centres undefined), the remaining at 0.5 h, 1 ug/ml in the data set filed under Homo sapiens [1] turned out to be 100%; in data set [2], 90%; in data set [4], 79%. This compound yielded a Cmax in data set [3] of 388 ng/mL. Moreover, the EC50 in the data set on Hepatitis C virus worked out at 0.68 µM. In the data set with Plasma, the AUC is > 33 ng·h/mL.

With `CC(C)[C@H](NP(=O)(OC[C@H]1O[C@@H](n2cnc3c(=O)[nH]c(N)nc32)[C@](C)(O)[C@@H]1O)Oc1cccc2ccccc12)C(=O)OCC(C)(C)C` (some centres undefined), the figures for the remaining at 0.5 h, 1 ug/ml (in the data set filed under Homo sapiens [1]; in [2]; in data set [4]) were 91%, 79% and 77%, respectively. For the same compound, the Cmax in [3] is 652 ng/mL. The EC50 in the data set with Hepatitis C virus turned out to be 1.5 µM. In [5], the CC50 at 72 h was > 100 µM. The AUC with Plasma is > 45 ng·h/mL.

With `C[C@H](NP(=O)(OC[C@H]1O[C@@H](n2cnc3c(=O)[nH]c(N)nc32)[C@](C)(O)[C@@H]1O)Oc1cccc2ccccc12)C(=O)OC1CCCC1` (some centres undefined), the concentration for a half-maximal effect (EC50) with Hepatitis C virus amounted to 0.07 µM. Further, the CC50 at 72 h in data set [5] is > 100 µM.

In the case of `C[C@H](NP(=O)(OC[C@H]1O[C@@H](n2cnc3c(=O)[nH]c(N)nc32)[C@](C)(O)[C@@H]1O)Oc1cccc2ccccc12)C(=O)OCCc1ccccc1` (some centres undefined), the concentration giving a half-maximal response (EC50) in the data set with Hepatitis C virus worked out at 0.09 µM. The 50% cytotoxic concentration (CC50) at 72 h in [5] is > 100 µM.

For the compound `CCCCOC(=O)[C@H](C)NP(=O)(OC[C@H]1O[C@@H](n2cnc3c(=O)[nH]c(N)nc32)[C@](C)(O)[C@@H]1O)Oc1cccc2ccccc12` (some centres undefined), the remaining at 0.5 h, 1 ug/ml in the data set filed under Homo sapiens [1] came out at 100%; in [2], 95%; in data set [4], 0%; in data set [11], 0.4%; in data set [12] it was 98%. Besides, the remaining at 4 h, 1 ug/ml in [6] worked out at 90%; in [7], 81%; in data set [8] it was 0%; in [9] it was 0%; in the data set listed under Homo sapiens [10], 97%. Also, the EC50 with Hepatitis C virus was found to be 0.1 µM. Moreover, in [5], the CC50 at 72 h was > 100 µM.

For `CC(C)[C@H](NP(=O)(OC[C@H]1O[C@@H](n2cnc3c(=O)[nH]c(N)nc32)[C@](C)(O)[C@@H]1O)Oc1cccc2ccccc12)C(=O)OCCc1ccccc1` (some centres undefined), the EC50 in the data set on Hepatitis C virus came out at 1.7 µM. Besides, in data set [5], the CC50 at 72 h is > 100 µM.

Regarding `CC(C)[C@H](NP(=O)(OC[C@H]1O[C@@H](n2cnc3c(=O)[nH]c(N)nc32)[C@](C)(O)[C@@H]1O)Oc1ccc2ccccc2c1)C(=O)OCc1ccccc1` (some centres undefined), the remaining at 0.5 h, 1 ug/ml in the data set filed under Homo sapiens [1] came out at 93%; in [2], 95%; in data set [4] it was 99%; in [11], 49%; in data set [12] it was 100%. The remaining at 4 h, 1 ug/ml was 99% in [6]; 95% in data set [7]; 76% in [8]; 22% in data set [9]; 100% in the data set filed under Homo sapiens [10]. Besides, the EC50 in the data set with Hepatitis C virus worked out at 1.7 µM. For the same compound, the CC50 at 72 h in data set [5] is > 100 µM.

Take `C[C@H](NP(=O)(OC[C@H]1O[C@@H](n2cnc3c(=O)[nH]c(N)nc32)[C@](C)(O)[C@@H]1O)Oc1cccc2ccccc12)C(=O)OC1CCCCC1` (some centres undefined): the remaining at 0.5 h, 1 ug/ml in the data set listed under Homo sapiens [1] was determined as 100%; in [2], 100%; in data set [4], 2.9%; in [11], 2.5%; in [12] it was 100%. For the same compound, the remaining at 4 h, 1 ug/ml in data set [6] is 100%; in [7], 100%; in [8], 0%; in [9], 0.5%; in the data set listed under Homo sapiens [10] it was 100%. Besides, the EC50 in the data set with Hepatitis C virus came to 0.045 µM. Further, in [5], the 50% cytotoxic concentration (CC50) at 72 h is > 100 µM.

Consider `CC(OC(=O)[C@H](C)NP(=O)(OC[C@H]1O[C@@H](n2cnc3c(=O)[nH]c(N)nc32)[C@](C)(O)[C@@H]1O)Oc1cccc2ccccc12)c1ccccc1` (mixture of isomers), for which the remaining at 0.5 h, 1 ug/ml is 86% in the data set listed under Homo sapiens [1]; 97% in data set [2]; 2.2% in data set [4]; 0.7% in data set [11]; 100% in [12]. In addition, the remaining at 4 h, 1 ug/ml in [6] was 93%; in data set [7], 88%; in data set [8] it was 0%; in [9], 0.3%; in the data set filed under Homo sapiens [10], 86%. For the same compound, the EC50 in the data set with Hepatitis C virus amounted to 0.095 µM. For the same compound, the CC50 at 72 h in data set [5] was > 100 µM.

Regarding `CC(C)(NP(=O)(OC[C@H]1O[C@@H](n2cnc3c(=O)[nH]c(N)nc32)[C@](C)(O)[C@@H]1O)Oc1cccc2ccccc12)C(=O)OCc1ccccc1` (some centres undefined), the remaining at 0.5 h, 1 ug/ml was determined as 100% in the data set filed under Homo sapiens [1]; 100% in data set [2]; 0% in data set [4]; 0% in data set [11]; 92% in [12]. Further, the remaining at 4 h, 1 ug/ml in data set [6] turned out to be 100%; in [7], 83%; in [8], 0%; in [9] it was 0%; in the data set listed under Homo sapiens [10], 41%. In addition, in the data set on Hepatitis C virus, the EC50 is 1.5 µM.

In the case of `CSCC[C@H](NP(=O)(OC[C@H]1O[C@@H](n2cnc3c(=O)[nH]c(N)nc32)[C@](C)(O)[C@@H]1O)Oc1cccc2ccccc12)C(=O)OC(C)C` (some centres undefined), the remaining at 4 h, 1 ug/ml was found to be 100% in [6], 93% in data set [7], 32% in data set [8] and 0.5% in [9]. Moreover, the remaining at 0.5 h, 1 ug/ml in data set [2] turned out to be 100%; in [4] it was 76%; in [11] it was 2.3%; in data set [12], 96%. In the data set on Hepatitis C virus, the EC50 came to 0.34 µM. Besides, the CC50 at 72 h in data set [5] was > 100 µM.

Turning to `CC(C)[C@@H](NP(=O)(OC[C@H]1O[C@@H](n2cnc3c(=O)[nH]c(N)nc32)[C@](C)(O)[C@@H]1O)Oc1cccc2ccccc12)C(=O)OCc1ccccc1` (some centres undefined), the remaining at 0.5 h, 1 ug/ml in the data set filed under Homo sapiens [1] amounted to 70%; in data set [2] it was 69%; in [4], 51%; in [11], 82%; in data set [12] it was 68%. In addition, the remaining at 4 h, 1 ug/ml in [6] worked out at 61%; in [7], 80%; in data set [8], 8%; in [9] it was 56%; in the data set listed under Homo sapiens [10], 82%. Further, the EC50 with Hepatitis C virus is > 3 µM. Also, the CC50 at 72 h in [5] was > 100 µM.

Consider `C[C@H](NP(=O)(OC[C@H]1O[C@@H](n2cnc3c(=O)[nH]c(N)nc32)[C@](C)(O)[C@@H]1O)Oc1cccc2ccccc12)C(=O)OCCCc1ccccc1` (some centres undefined), for which the EC50 in the data set with Hepatitis C virus was 0.17 µM. Further, the CC50 at 72 h in [5] was > 100 µM.

Source of the values: ChEMBL document CHEMBL1177718, “Phosphoramidate ProTides of 2'-C-methylguanosine as highly potent inhibitors of hepatitis C virus. Study of their in vitro and in vivo properties” (J Med Chem, 2010).
